# Laboratory results reported in ChEMBL document CHEMBL3046780, “Syntheses and herbicidal activity of new triazolopyrimidine-2-sulfonamides as acetohydroxyacid synthase inhibitor” (Bioorg Med Chem, 2010).
# Assays:
# [1] = system: Amaranthus retroflexus; assay: Post-emergence herbicidal activity against Amaranthus retroflexus assessed as growth inhibition at 150 g ai/ha measured 15 days post compound treatment under green house conditions; type: functional; conditions: 360 h, read-out: GI
# Method in brief: (§1)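 Compounds formulated as 100 g/L emulsifiable concentrate (DMF solvent, Tween-80 emulsifier), diluted with water, sprayed post-emergence on pot-grown weeds in clay soil (pH 6.5, 1.6% organic matter). Seeds sown 1-3 cm deep, grown at 15-30 °C. Dicots were treated at the 2-leaf stage and monocots at the 1-leaf stage. Untreated and DMF-treated controls were included. Injury was rated visually 15 days after treatment.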
# [2] = system: Eclipta prostrata; assay: Post-emergence herbicidal activity against Eclipta prostrata assessed as growth inhibition at 150 g ai/ha measured 15 days post compound treatment under green house conditions; type: functional; conditions: 360 h, read-out: GI; method in brief: as §1
# [3] = system: Echinochloa crus-galli; assay: Post-emergence herbicidal activity against Echinochloa crus-galli (barnyard grass) assessed as growth inhibition at 150 g ai/ha measured 15 days post compound treatment under green house conditions; type: functional; conditions: 360 h, read-out: GI; method in brief: as §1
# [4] = system: Digitaria sanguinalis; assay: Post-emergence herbicidal activity against Digitaria sanguinalis (hairy crabgrass) assessed as growth inhibition at 150 g ai/ha measured 15 days post compound treatment under green house conditions; type: functional; conditions: 360 h, read-out: GI; method in brief: as §1
# [5] = system: Brassica juncea; assay: Post-emergence herbicidal activity against Brassica juncea assessed as growth inhibition at 150 g ai/ha measured 15 days post compound treatment under green house conditions; type: functional; conditions: 360 h, read-out: GI; method in brief: as §1
# [6] = biological target: T1, Acetolactate synthase, chloroplastic (Arabidopsis thaliana, UniProt P17597)
# T1 sequence (P17597 whole entry): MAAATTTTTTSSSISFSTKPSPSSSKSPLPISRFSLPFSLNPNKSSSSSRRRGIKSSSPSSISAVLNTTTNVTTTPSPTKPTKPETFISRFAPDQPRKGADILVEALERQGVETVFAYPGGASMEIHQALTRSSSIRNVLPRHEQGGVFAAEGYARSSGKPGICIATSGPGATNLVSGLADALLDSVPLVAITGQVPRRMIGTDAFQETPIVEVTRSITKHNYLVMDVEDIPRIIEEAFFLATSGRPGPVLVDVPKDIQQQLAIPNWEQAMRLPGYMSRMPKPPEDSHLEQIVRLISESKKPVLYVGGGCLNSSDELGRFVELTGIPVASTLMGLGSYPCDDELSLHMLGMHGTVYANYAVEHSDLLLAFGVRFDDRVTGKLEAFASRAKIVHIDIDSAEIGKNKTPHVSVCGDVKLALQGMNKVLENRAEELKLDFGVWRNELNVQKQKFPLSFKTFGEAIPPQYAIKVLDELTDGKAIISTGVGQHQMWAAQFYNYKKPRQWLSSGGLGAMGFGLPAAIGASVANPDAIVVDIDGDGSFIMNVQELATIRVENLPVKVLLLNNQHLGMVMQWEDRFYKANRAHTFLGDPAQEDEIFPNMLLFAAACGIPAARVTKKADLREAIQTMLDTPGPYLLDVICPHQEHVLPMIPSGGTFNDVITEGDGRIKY
# [7] = system: Poa annua; assay: Post-emergence herbicidal activity against Poa annua assessed as growth inhibition at 150 g ai/ha measured 15 days post compound treatment under green house conditions; type: functional; conditions: 360 h, read-out: GI; method in brief: as §1
Structure (SMILES),inhibition of growth at 150 g/ha [1],inhibition of growth at 150 g/ha [2],inhibition of growth at 150 g/ha [3],inhibition of growth at 150 g/ha [4],inhibition of growth at 150 g/ha [5],Ki [6],inhibition of growth at 150 g/ha [7]
COc1ccn2nc(S(=O)(=O)Nc3ccccc3F)nc2n1,50%,≥ 80%,< 50%,< 50%,50%,25.9 µM,< 50%
Cc1cc2nc(S(=O)(=O)Nc3ccccc3F)nn2c(C)n1,50%,50%,< 50%,< 50%,50%,27.7 µM,< 50%
COc1ccn2nc(S(=O)(=O)Nc3cc(F)c(F)c(F)c3)nc2n1,< 50%,< 50%,< 50%,< 50%,< 50%,> 1000 µM,< 50%
Cc1cc2nc(S(=O)(=O)Nc3ccc(F)c(F)c3F)nn2c(C)n1,< 50%,50%,< 50%,< 50%,< 50%,> 1000 µM,< 50%
Cc1nc(C(F)(F)F)cc2nc(S(=O)(=O)Nc3cc(F)ccc3F)nn12,< 50%,< 50%,< 50%,< 50%,< 50%,,< 50%
Cc1cc2nc(S(=O)(=O)Nc3cc(F)ccc3F)nn2c(C)n1,< 50%,< 50%,< 50%,< 50%,< 50%,28.1 µM,< 50%
COc1ccn2nc(S(=O)(=O)Nc3ccc(Br)cc3)nc2n1,< 50%,< 50%,< 50%,< 50%,< 50%,> 1000 µM,< 50%
Cc1nc(C(F)(F)F)cc2nc(S(=O)(=O)Nc3ccccc3F)nn12,50%,50%,< 50%,< 50%,50%,569 µM,< 50%
Cc1cc2nc(S(=O)(=O)Nc3cc(Cl)ccc3C)nn2c(C)n1,< 50%,50%,< 50%,< 50%,< 50%,7.75 µM,< 50%
COc1ccn2nc(S(=O)(=O)Nc3ccc(OC(F)(F)F)cc3)nc2n1,< 50%,< 50%,< 50%,< 50%,< 50%,> 1000 µM,< 50%
Cc1nc(C)n2nc(S(=O)(=O)Nc3ccccc3F)nc2c1Cl,50%,50%,< 50%,< 50%,50%,25.8 µM,< 50%
Cc1cc2nc(S(=O)(=O)Nc3ccc(C(F)(F)F)cc3Cl)nn2c(C)n1,< 50%,< 50%,< 50%,< 50%,< 50%,178 µM,< 50%
COc1ccn2nc(S(=O)(=O)Nc3cc(F)ccc3F)nc2n1,50%,50%,< 50%,< 50%,50%,53.3 µM,< 50%
Cc1nc(C(F)(F)F)cc2nc(S(=O)(=O)Nc3ccc(F)c(F)c3F)nn12,< 50%,50%,< 50%,< 50%,< 50%,> 1000 µM,< 50%
Cc1nc(C)n2nc(S(=O)(=O)Nc3ccc(C(F)(F)F)cc3)nc2c1Cl,50%,50%,< 50%,< 50%,< 50%,> 1000 µM,< 50%
COc1ccn2nc(S(=O)(=O)Nc3ccccc3Br)nc2n1,50%,≥ 80%,< 50%,< 50%,≥ 80%,22.6 µM,< 50%
COc1ccn2nc(S(=O)(=O)Nc3c(F)cccc3F)nc2n1,≥ 90%,≥ 90%,< 50%,< 50%,≥ 90%,18.5 µM,
Cc1nc(C)n2nc(S(=O)(=O)Nc3ccc(F)c(F)c3F)nc2c1Cl,< 50%,< 50%,< 50%,< 50%,< 50%,> 1000 µM,< 50%
